{"source": "ChEMBL document CHEMBL2424598", "about": "“Identification and optimization of pteridinone Toll-like receptor 7 (TLR7) agonists for the oral treatment of viral hepatitis” (J Med Chem, 2013)", "key": {"Cynomolgus monkey [1]": {"test_system": "Cynomolgus monkey", "test": "Agonist activity at […] in po dosed cynomolgus monkey assessed as increase of serum IFNalpha level after 1 to 24 hrs by ELISA", "assay_type": "functional, organism-based", "conditions": "Macaca fascicularis", "method_in_brief": "(§1)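 Healthy male cynomolgus monkeys, n = 3 per group, dosed either by 30 min iv infusion or orally. Serum was sampled predose and at 1, 2, 4, 8, 12 and 24 h postdose. IFN-α was measured by species-specific ELISA (limit of detection 130 pg/mL) and reported as mean peak serum level ± SD.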"}, "[2]": {"test": "Half life in dog liver microsomes", "assay_type": "ADME, Canis lupus familiaris, Microsome"}, "[3]": {"test": "Oral bioavailability in cynomolgus monkey at 0.3 mg/kg", "assay_type": "ADME, organism-based, Macaca fascicularis", "conditions": "in vivo", "method_in_brief": "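Healthy male cynomolgus monkeys, n = 3, received a 30 min iv infusion at 0.1 mg/kg or an oral dose at 0.3 mg/kg. The oral formulation was water at pH 3.1 (HCl). Plasma PK parameters (CL, Vss, F) are reported as mean ± SD.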"}, "Cynomolgus monkey [4]": {"test_system": "Cynomolgus monkey", "test": "Agonist activity at […] in cynomolgus monkey assessed as increase of serum IFNalpha level at 1 mg/kg, po after 1 to 24 hrs by ELISA", "assay_type": "functional, Macaca fascicularis", "method_in_brief": "as §1"}, "Cynomolgus monkey [5]": {"test_system": "Cynomolgus monkey", "test": "Agonist activity at […] in cynomolgus monkey assessed as increase of serum IFNalpha level at 2 mg/kg, po after 1 to 24 hrs by ELISA", "assay_type": "functional, Macaca fascicularis", "method_in_brief": "as §1"}, "[6]": {"test": "Cmax in cynomolgus monkey at 1 mg/kg, po", "assay_type": "ADME, organism-based, Macaca fascicularis", "parameters": "dose 1 mg/kg, route oral", "conditions": "in vivo", "method_in_brief": "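Male cynomolgus monkeys, n = 3 per group, received a 30 min iv infusion or an oral dose. Compound was measured in serum (limit of quantitation 0.04 ng/mL), and Cmax is reported as the group mean.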"}}}
{"smiles": "CCCCOc1nc(N)c2c(n1)N(Cc1cccc(CN3CCCC3)c1)CC(=O)N2", "note": "[VESATOLIMOD]", "values": [{"measurement": "Activity", "setting": "Cynomolgus monkey [1]", "result": "Dose-dependent effect"}, {"measurement": "half-life", "setting": "[2]", "result": 58.6, "unit": "min"}, {"measurement": "bioavailability", "setting": "[3]", "result": 1.1, "unit": "%"}, {"measurement": "Activity", "setting": "Cynomolgus monkey [4]", "result": 22367, "unit": "pg/mL"}, {"measurement": "Activity", "setting": "Cynomolgus monkey [5]", "result": 119000, "unit": "pg/mL"}, {"measurement": "Cmax", "setting": "[6]", "result": 20.7, "unit": "ng/mL"}]}
